Assays:
[1] = Hydrolysis rate of the compound
How it was run: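 pH-stat at pH 9, titrated with 1 mM NaOH. Substrate 100 μM in deionized water with 2 mM Ca²⁺, under a nitrogen stream. Started with recombinant human synovial PLA₂ (1.69 nmol, 2.41 μg), purified from baculovirus by reversed-phase HPLC; preliminary set used E. coli-expressed enzyme. Rate recorded for 1 h from base consumption.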

[2] = Critical micelle concentration determined from the plots of the fluorescence intensity as a function of compound concentration; assay type: ADME
How it was run: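 Fluorescence of 8-anilino-1-naphthalenesulfonic acid (5 μM) followed as a function of compound concentration. Buffer: 20 mM HEPES pH 7.5 with 2 mM Ca²⁺, no DTNB. cmc read from the intensity-versus-concentration plot.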

[3] = Ratio of catalysis rate (kcat) and Michaelis-Menten constant (Km) of the compound
How it was run: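 Recombinant human synovial PLA₂ (baculovirus-expressed, HPLC-purified) at 14 nM in 20 mM HEPES pH 7.5, 2 mM Ca²⁺, 0.8 mM DTNB. Thioester hydrolysis read at 405 nm as thionitrobenzoate (ε 13 600). Initial rates measured at substrate concentrations up to 100 μM. Apparent kcat/KM taken as the slope of rate versus [S] divided by enzyme concentration.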

[4] = Hydrolysis turn over determined from the plots of the fluorescence assay quantified by HPLC
How it was run: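 Recombinant human synovial PLA2 expressed in E. coli. Turnover of an amine-headgroup (phosphatidylethanolamine) substrate was measured by derivatizing the amine with excess fluorescamine and quantifying the fluorescent derivatives by reversed-phase HPLC. The rate is expressed as nmol·min⁻¹·mg⁻¹ enzyme.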

Row | Compound | Hydrolysis (nmol min-1 mg-1) [1] | CMC [2] | Ratio [3] | CMC [4] [mM]
1 | CCCCCC(=O)OC[C@H](COP(=O)(O)O[C@@H](C)[C@@H](N)C(=O)O)OC(=O)CCCCC | < 5 | – | – | –
2 | CCCCCC(=O)SC[C@H](COP(=O)(OC)OC)SC(=O)CCCCC | – | 0.04 mM | < 100 l s-1 M-1 | –
3 | CCCCCOC[C@H](COP(=O)(O)OC)SC(=O)CCC | – | – | < 100 l s-1 M-1 | –
4 | CCCCCCOC[C@H](COP(=O)(O)OC)SC(=O)CCc1ccccc1 | – | – | 160 l s-1 M-1 | –
5 | CCCCCC(=O)OC[C@H](COP(=O)(O)OC[C@H]1CCCN1)OC(=O)CCCCC | 13 | 0.5 mM | – | –
6 | CCCCCC(=O)OC[C@H](COP(=O)(O)OCCO)OC(=O)CCCCC | < 5 | – | – | –
7 | CCCCCCCCOC[C@H](COP(=O)([O-])OC)SC(=O)CCCCCCC.[Li+] | – | 0.13 mM | 12000 l s-1 M-1 | –
8 | CCC(=O)SC[C@H](COP(=O)([O-])OC)SC(=O)CC.[Li+] | – | >= 3 mM | < 10 l s-1 M-1 | –
9 | CCCCC(=O)SC[C@H](COP(=O)([O-])OC)SC(=O)CCCC.[Li+] | – | > 9 mM | 870 l s-1 M-1 | –
10 | CCCCCC(=O)OC[C@H](COP(=O)(O)OCCN)OC(=O)CCCCC | 5.3 | – | – | 2.3
11 | CCCCCC(=O)OC[C@H](COP(=O)(O)OC[C@@H](N)C(=O)O)OC(=O)CCCCC | < 5 | – | – | –
12 | CCCCCCCCCC(=O)S[C@H](COC/C=C/c1ccccc1)COP(=O)([O-])OC.[Li+] | – | 0.04 mM | 19000 l s-1 M-1 | –
13 | CCCC(=O)SC[C@H](COP(=O)([O-])OC)SC(=O)CCC.[Li+] | – | 2.3 mM | 200 l s-1 M-1 | –
14 | CCCCCCC(=O)SC[C@H](COP(=O)([O-])OC)SC(=O)CCCCCC.[Li+] | – | 0.3 mM | 37700 l s-1 M-1 | –
15 | CCCCCCCCCC(=O)S[C@H](COCc1ccc(-c2ccccc2)cc1)COP(=O)([O-])OC.[Li+] | – | 0.1 mM | 2500 l s-1 M-1 | –
16 | CCCCCCCC(=O)S[C@H](COCCCCC)COP(=O)([O-])OC.[Li+] | – | 1.25 mM | 7000 l s-1 M-1 | –

Row | Compound | Hydrolysis (nmol min-1 mg-1) [1] | CMC [2] | Ratio [3] | CMC [4] [mM]
17 | CCCCCCCCC(=O)SC[C@H](COP(=O)([O-])OC)SC(=O)CCCCCCCC.[Li+] | – | < 0.03 mM | 541000 l s-1 M-1 | –
18 | CC/C=C\CCOC[C@H](COP(=O)([O-])OC)SC(=O)CCCCCCCCC.[Li+] | – | 0.2 mM | 5900 l s-1 M-1 | –
19 | CCCCCCOC[C@H](COP(=O)(O)OC)SC(=O)c1ccccc1 | – | – | < 100 l s-1 M-1 | –
20 | CCCCCCCC(=O)S[C@H](COCCC)COP(=O)([O-])OC.[Li+] | – | 1 mM | 1200 l s-1 M-1 | –
21 | CCCOC[C@H](COP(=O)([O-])OC)SC(=O)CCC.[Li+] | – | 3 mM | < 10 l s-1 M-1 | –
22 | CCCCCC(=O)SC[C@H](COP(=O)([O-])OC)SC(=O)CCCCC.[Li+] | – | >= 3 mM | 1800 l s-1 M-1 | –
23 | CCCCCC(=O)OC[C@H](COP(=O)(O)OC[C@@H]1CCCN1)OC(=O)CCCCC | 12 | 0.8 mM | – | –
24 | CCCCCCCCCC(=O)S[C@H](COCCC(C)(C)C)COP(=O)([O-])OC.[Li+] | – | 0.4 mM | 627 l s-1 M-1 | –
25 | CCCCCC(=O)OC[C@H](COP(=O)(O)OC)OC(=O)CCCCC | < 5 | – | – | –
26 | CCCCCCCCOC[C@H](COP(=O)(O)OC)SC(=O)CCC | – | – | 3700 l s-1 M-1 | –
27 | CC/C=C/C(=O)S[C@H](COCCCCCC)COP(=O)(O)OC | – | – | < 100 l s-1 M-1 | –
28 | CCCCCCCCCC(=O)S[C@H](COCc1ccccc1)COP(=O)([O-])OC.[Li+] | – | 0.2 mM | 5000 l s-1 M-1 | –
29 | CCCCCCOC[C@H](COP(=O)(O)OC)SC(=O)CCC(C)C | – | – | < 100 l s-1 M-1 | –
30 | CCCCCCCC(=O)SC[C@H](COP(=O)([O-])OC)SC(=O)CCCCCCC.[Li+] | – | 0.03 mM | 408000 l s-1 M-1 | –
31 | CCCCCCCCCC(=O)S[C@H](COCc1ccc(Oc2ccccc2)cc1)COP(=O)([O-])OC.[Li+] | – | 0.04 mM | 4600 l s-1 M-1 | –

— ChEMBL document CHEMBL1127806, “Substrate specificity in short-chain phospholipid analogs at the active site of human synovial phospholipase A2” (J Med Chem, 1994)
